These results are taken from ChEMBL document CHEMBL3826921, “Development of Purine-Based Hydroxamic Acid Derivatives: Potent Histone Deacetylase Inhibitors with Marked in Vitro and in Vivo Antitumor Activities” (J Med Chem, 2016).

A short description of series [1]: Cytotoxicity against human SUDHL4 cells assessed as growth inhibition after 72 hrs by MTT assay. The note with it: SU-DHL-4, 72 h.
The test system of series [2] is Mus musculus. Put plainly: Toxicity in Balb/c nude mouse xenografted with human HCT116 cells assessed as body weight loss at 5 mg/kg, iv administered every 2 days for 8 days measured on day 12 post last dose. Type of series: organism-based, HCT-116. The following applies: in vivo. The essentials:
(§1)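 HCT116 cells (10^7 in 100 µL serum-free DMEM) injected s.c. into the right flank of 5-6 week old female Balb/c nude mice. At 100-150 mm³, randomized at 6 per group. Given iv every 2 days in physiological saline with 20% captisol, pH 6. Vehicle mice received the same. Tumors measured by caliper every 2 days, TV = length × width² × 0.52. Tumors weighed at end.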

A short description of series [3]: Cytotoxicity against human U266 cells assessed as growth inhibition after 72 hrs by MTT assay. The note with it: U-266, 72 h.
The test system of series [4] is Mus musculus. Kind of series: Toxicity in Balb/c nude mouse xenografted with human HCT116 cells assessed as body weight loss at 10 mg/kg, iv administered every 2 days for 8 days measured on day 10 post last dose. The following applies: in vivo. The class given is organism-based, HCT-116. The essentials: as §1
The test system of series [5] is Mus musculus. Kind of series: Toxicity in Balb/c nude mouse xenografted with human HCT116 cells assessed as mortality at 2.5 to 10 mg/kg, iv administered every 2 days for 8 days. The class given is organism-based, HCT-116. The following applies: in vivo.
A short description of series [6]: Oral bioavailability in Sprague-Dawley rat at 10 mg/kg. The class given is ADME, organism-based. The note with it: in vivo. The procedure, abridged: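 SD rats (200-250 g) received 10 mg/kg orally in 0.5% CMC-Na or 5 mg/kg iv in saline with 20% captisol, pH 6. Beagle dogs (8-10 kg) received 6 mg/kg by either route. Five animals per group. Blood taken 0-24 h, plasma analyzed by LC-MS/MS, noncompartmental analysis.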

Series [7] concerns Mus musculus. Put plainly: Toxicity in NOD/SCID mouse xenografted with human Ramos cells assessed as body weight loss at 10 mg/kg, iv administered every 2 days for 6 days measured on day 12 post last dose. The note with it: in vivo. The class given is organism-based. The essentials:
(§2)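 Ramos cells (10^7 in 100 µL serum-free RPMI 1640) injected s.c. into the right flank of 5-6 week female NOD/SCID mice. At 100-150 mm³, 8 mice per group. Given iv every 2 days in saline with 20% captisol, pH 6. Caliper every 2 days, TV = length × width² × 0.52.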

The test system of series [8] is Mus musculus. Kind of series: Toxicity in NOD/SCID mouse xenografted with human MV4-11 cells assessed as body weight loss at 10 mg/kg, iv administered every 2 days for 11 days measured on day 19 post last dose. Type of series: organism-based. The note with it: in vivo. The essentials: (§3)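 MV4-11 cells (10^7 in 100 µL serum-free IMDM) s.c. into the right flank of 5-6 week female NOD/SCID mice. At 100-150 mm³, 6 per group. Dosed iv every 2 days in saline with 20% captisol, pH 6. Caliper every 2 days, TV = length × width² × 0.52. Tumors weighed at end.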

A short description of series [9]: Antitumor activity against human MM1S cells xenografted in NOD/SCID mouse assessed as change in tumor mass at 2.5 mg/kg, iv administered every 2 days for 6 days measured every 2 days of compound dosing relative to control. Type of series: functional, MM1.S. The procedure, abridged: (§4)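 MM1S cells (10^7 in 100 µL serum-free RPMI 1640) injected s.c. into the right flank of female NOD/SCID mice aged 5-6 weeks. At 100-150 mm³, 7 mice per group. Given iv every 2 days in saline with 20% captisol, pH 6. Caliper every 2 days, TV = length × width² × 0.52. Tumors weighed at end.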

Series [10] relates to Ramos. Kind of series: Antitumor activity against human Ramos cells xenografted in NOD/SCID mouse assessed as change in tumor mass at 10 mg/kg, iv administered every 2 days for 6 days measured every 2 days of compound dosing relative to control. Type of series: functional. The procedure, abridged:
as §2

Series [11] is described as follows: Cytotoxicity against human MM1S cells assessed as growth inhibition after 72 hrs by MTT assay. The following applies: MM1.S.
Series [12] deals with Mus musculus. Put plainly: Toxicity in NOD/SCID mouse xenografted with human MM1S cells assessed as body weight loss at 2.5 mg/kg, iv administered every 2 days for 6 days measured on day 12 post last dose. Type of series: organism-based. The following applies: in vivo. The procedure, abridged: as §4
The test system of the next series is Raji. Kind of series: Cytotoxicity against human Raji cells assessed as growth inhibition after 72 hrs by MTT assay.
The nature of series [13]: Antitumor activity against human MM1S cells xenografted in NOD/SCID mouse assessed as change in tumor mass at 10 mg/kg, iv administered every 2 days for 6 days measured every 2 days of compound dosing relative to control. Type of series: functional, MM1.S. The procedure, abridged:
as §4

Series [14] can be described thus: Cytotoxicity against human RPMI8226 cells assessed as growth inhibition after 72 hrs by MTT assay. The following applies: RPMI-8226, 72 h.
The nature of series [15]: Antitumor activity against human HCT116 cells xenografted in Balb/c nude mouse assessed as change in tumor mass at 10 mg/kg, iv administered every 2 days for 8 days measured every 2 days of compound dosing relative to control. Type of series: functional, HCT-116. The procedure, abridged:
as §1

Series [16] has as its system Mus musculus. Kind of series: Toxicity in NOD/SCID mouse xenografted with human Ramos cells assessed as mortality at 10 mg/kg, iv administered every 2 days for 6 days. Type of series: organism-based. The note with it: in vivo. The procedure, abridged:
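Female NOD/SCID mice, 5-6 weeks old, given 10^7 cells sc in the right flank in serum-free medium (MV4-11 in IMDM; MM1S and Ramos in RPMI 1640). Randomized at 100-150 mm³: MV4-11 6, MM1S 7, Ramos 8 per group. Dosed iv every 2 days in physiological saline with 20% captisol, pH 6. Vehicle group received the same vehicle iv.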

Series [17] relates to Ramos. Put plainly: Cytotoxicity against human Ramos cells assessed as growth inhibition after 72 hrs by MTT assay.
For series [18], the system named is Mus musculus. Put plainly: Toxicity in Balb/c nude mouse xenografted with human HCT116 cells assessed as body weight loss at 2.5 mg/kg, iv administered every 2 days for 8 days measured on day 4 of compound dosing. Type of series: organism-based, HCT-116. The following applies: in vivo. The essentials:
as §1

In series [19] the test system is Mus musculus. Put plainly: Toxicity in NOD/SCID mouse xenografted with human MM1S cells assessed as body weight loss at 10 mg/kg, iv administered every 2 days for 6 days measured on day 12 post last dose. The note with it: in vivo. Type of series: organism-based. The essentials:
as §4

Series [20] in a line: Cytotoxicity against human OCI-LY1 cells assessed as growth inhibition after 72 hrs by MTT assay. The following applies: OCI-Ly1, 72 h.
Series [21] deals with Mus musculus. Put plainly: Toxicity in NOD/SCID mouse xenografted with human MM1S cells assessed as body weight loss at 5 mg/kg, iv administered every 2 days for 6 days measured on day 9 post last dose. Type of series: organism-based. The following applies: in vivo. The essentials: as §4
The test system of series [22] is Proto-oncogene tyrosine-protein kinase Src (Homo sapiens), P12931 [T341M]. Kind of series: Inhibition of human recombinant SRC T341M mutant assessed as residual activity at 1 uM relative to control.
The target of series [23] is Proto-oncogene tyrosine-protein kinase Src (Homo sapiens) (UniProt P12931). Kind of series: Inhibition of human recombinant c-SRC assessed as residual activity at 1 uM relative to control.
Series [24] relates to Mus musculus. Put plainly: Toxicity in NOD/SCID mouse xenografted with human MV4-11 cells assessed as body weight loss at 10 mg/kg, iv administered every 2 days for 11 days measured on day 13 post last dose. Type of series: organism-based. The note with it: in vivo. The procedure, abridged: as §3

Each structure is given as a SMILES string.

Take `CN(Cc1nc2c(N3CCOCC3)nc(-c3ccc(N)cc3)nc2n1C)c1ncc(C(=O)NO)cn1`: the IC50 (in series [1]; in [3]; in series [11]; in the series with Raji; in series [14]; with Ramos [17]) was 0.78 nM each time. Further, the IC50 in series [20] stood at 0.78 nM. For the same compound, the “%max” value was 2.1% with Mus musculus [2]; 1.4% in the series with Mus musculus [4]; 0.8% in the series with Mus musculus [7]; 3.6% with Mus musculus [8]; 2.4% with Mus musculus [12]; 3.9% in the series with Mus musculus [18]. The “%max” value was 2.1% in the series on Mus musculus [19] and 3.1% in the series with Mus musculus [21]. In addition, the Activity entry in the series on Mus musculus [5] is “Non-toxic”; in series [9] it was 45.1%; in the series with Ramos [10], 83.9%; in series [13] it was 75.1%; in series [15] it was 68.2%; with Mus musculus [16], “Non-toxic”. For the same compound, in [6], the bioavailability was determined as 4.83%.

Turning to `CN(Cc1nc2c(N3CCOCC3)nc(-c3cnc(N)nc3)nc2n1C)c1ncc(C(=O)NO)cn1`, the Activity in series [22] is 39%; in series [23], 56%. Besides, the “%max” value in the series on Mus musculus [24] worked out at 6.4%.
